Results collected from several papers.
Cell line: A549
Read-out: cell growth or viability

C[C@H]1Oc2cc(cnc2N)-c2c(nn(C)c2C#N)CN(C)C(=O)c2ccc(F)cc21
IC50: > 8.41 µM

[NH2][Pt]([NH2])([Cl])[Cl]
IC50 (MTT): 9.5 µM

Cc1nc(N(C)c2ccc3c(c2)/C(=C/c2ccccc2Cl)C(=O)N3C)c2ccccc2n1
IC50 (MTT): 7.68 µM

C=C(F)C(=O)N1CCN(c2nc(OC[C@@H]3CCCN3C)nc3c2CCN(c2cccc4cccc(Cl)c24)C3)C[C@@H]1CC#N
IC50 (ATP luminescence; 3D culture): > 1 µM

COc1cc2ncnc(N(C)c3ccc4c(c3)/C(=C/c3cccc(Cl)c3)C(=O)N4C)c2cc1OC
IC50 (MTT): 5.83 µM

O=C(C=Cc1ccccc1)Nc1cc(-c2ccnc(N3CCOCC3)c2)ccn1
IC50 (MTT; 72 h): 0.444 µM

C#Cc1cccc(Nc2ncnc3cc(OCCOC)c(OCCOC)cc23)c1
IC50 (MTT; 72 h): 25.6 µM

CNC(=O)c1cc(Oc2ccc(NC(=O)Nc3ccc(Cl)c(C(F)(F)F)c3)cc2)ccn1
IC50 (MTT; 72 h): 5.58 µM

O=C(O)c1ccc2c(c1)nc(Nc1cccc(Cl)c1)c1ccncc12
IC50 (crystal violet; 48 h): 10.5 µM

Cc1nc(N(Cc2ccccc2)c2ccc3c(c2)/C(=C/c2ccccc2)C(=O)N3Cc2ccccc2)c2ccccc2n1 (mixture of isomers)
IC50 (MTT): 0.64 µM

C=CC(=O)Nc1cc(Nc2nccc(-c3cn(C)c4ccccc34)n2)c(OC)cc1N(C)CCN(C)C
IC50 (MTT; 72 h): 28.2 µM

Cc1nc(Nc2ccc3c(c2)/C(=C/c2ccccc2)C(=O)N3Cc2ccccc2)c2ccccc2n1
IC50 (MTT): 44.7 µM

Cc1ccc2c(-c3cc4c(CN5CCN(Cc6ccccn6)CC5)cnc(C)c4o3)cc(=O)oc2c1
IC50 (MTT; 72 h): 43.1 µM
